Screens deposited in PubChem BioAssay by several laboratories.
SENP7 inh: blocks the human protease SENP7; Q9BQF6; recombinant SENP7, Z-RLRGG-aminoluciferin luminescence, 40 min; inhibition, % at 5 µM; 330,000 compounds, 1.5% hits; AID 434973;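 active = inhibition above about 50% at the single test dose, limit read from the data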;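 note: plate controls were DMSO with enzyme for no effect and no enzyme buffer wells for full effect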
Target sequence (Q9BQF6 706-1050 limits assumed): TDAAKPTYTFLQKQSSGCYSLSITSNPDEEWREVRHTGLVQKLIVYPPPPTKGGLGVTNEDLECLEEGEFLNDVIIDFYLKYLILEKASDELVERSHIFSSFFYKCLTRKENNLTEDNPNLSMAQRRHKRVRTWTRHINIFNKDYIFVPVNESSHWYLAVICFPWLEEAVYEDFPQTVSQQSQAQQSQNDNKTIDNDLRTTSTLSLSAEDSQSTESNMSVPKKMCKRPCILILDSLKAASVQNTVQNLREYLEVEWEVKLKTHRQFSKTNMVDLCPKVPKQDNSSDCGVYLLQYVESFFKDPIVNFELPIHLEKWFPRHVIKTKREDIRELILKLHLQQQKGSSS
SENP6 inh: blocks the human protease SENP6; Q9GZR1; inhibition, % at 10 µM; AID 2599; Recombinant SENP6 catalytic domain, aminoluciferin luminescence; 330,000 compounds, 1.8% hits;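 active = inhibition above about 50% at the single tested dose, limit read from the data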;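 note: plate controls were DMSO wells with enzyme for no effect and DMSO wells lacking enzyme for full effect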
SENP8 block-1: SENP8 protease inhibition; purified SENP8, Z-RLRGG-aminoluciferin cleavage, luminescence; inhibition, % at 10 µM; 330,000 compounds, 1.2% hits; in the data active = inhibition above about 50%
SENP1 inh: inhibitors of human SENP1 SUMO protease catalytic domain | Q9P0U3 | recombinant SENP1 catalytic domain, CyPet-SUMO1-YPet FRET cleavage | inhibition, % at 10 µM | 360,000 compounds, 0.21% hits | AID 624204;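 active = inhibition at least 30% at 10 µM, raw YFP signal under a set limit, fluorescence ratio 0.5 to 1.5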;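 note: 0% = enzyme with DMSO and 100% = no enzyme wells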
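Test system: hSENP1 catalytic domain, recombinant; Amount: 20 pM final SENP1 enzyme; Medium: Tris pH 8 buffer plus EDTA, NaCl, BME, BSA, NP40, catalase; Schedule: 50 min enzyme reaction, room temperature, light-protected; Technique: FRET fluorescence in CFP and YFP emission channels; Controls: no-enzyme wells low, DMSO-plus-enzyme wells high control.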
SENP8 block-2: inhibitors of human SENP8 protease; Q96LD8; inhibition, % at 20 µM; recombinant SENP8, Nedd8 substrate fluorescence; 360,000 compounds, 0.64% hits; AID 602440; in the data active = inhibition mostly above about 40%, no sharp cut-off; inactive = mostly below about 27%
UCH37 inh: human UCH37 deubiquitinating enzyme inhibition; purified proteasome/UCH37, Ub-AMC cleavage fluorescence; inhibition, % (no concentration beside the values); 330,000 compounds, 0.33% hits;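 active = mean inhibition over replicate wells above about 20%, limit read from the data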;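 note: 0% = compound-free wells with enzyme and 100% = wells lacking proteasome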
Target sequence (Q9Y5K5 whole entry, looked up): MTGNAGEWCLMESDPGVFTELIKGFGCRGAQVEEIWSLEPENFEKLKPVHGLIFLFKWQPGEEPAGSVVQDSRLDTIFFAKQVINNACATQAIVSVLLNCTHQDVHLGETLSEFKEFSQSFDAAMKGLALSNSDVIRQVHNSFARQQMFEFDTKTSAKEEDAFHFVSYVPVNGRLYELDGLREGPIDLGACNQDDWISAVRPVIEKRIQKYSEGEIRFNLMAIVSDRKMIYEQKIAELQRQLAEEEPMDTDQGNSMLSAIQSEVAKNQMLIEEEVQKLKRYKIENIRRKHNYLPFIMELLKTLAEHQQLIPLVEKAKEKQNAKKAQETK
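Signal – fluorescence, ex 355 nm, em 460 nm · System – Proteasome-bound UCH37 · Input – 0.15 nM proteasome as dispensed · Timing – 30 min preincubation with enzyme, 25 min cleavage at room temperature · Read-out basis – percent inhibition of cleavage signal versus uninhibited and no-proteasome wells · Medium – Tris-HCl pH 7.4 with ATP-MgCl2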
SENP8 confirm: human SENP8 inhibition, confirmed. inhibition, % at 12.5 µM. shares compounds with SENP7 inh. 6,200 compounds, 40% hits. Recombinant SENP8, Z-RLRGG-aminoluciferin luminescence, 60 min;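 active = mean inhibition across replicates above about 50%, limit read from the data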
SENP6 confirm: human SENP6 inhibition, confirmed; 6,200 compounds, 58% hits; AID 488915; shares compounds with SENP7 inh; recombinant SENP6, Z-RLRGG-aminoluciferin luminescence; inhibition, % at 12.5 µM
SENP7 confirm: human SENP7 inhibition, confirmed; 6,200 compounds, 69% hits; inhibition, % at 12.5 µM; shares compounds with SENP7 inh; recombinant SENP7, Z-RLRGG-aminoluciferin luminescence, 40 min
Casp3 SENP sel: selectivity test for SENP inhibitors: human caspase-3 inhibition. 6,200 compounds, 60% hits. shares compounds with SENP7 inh. inhibition, % at 12.5 µM. purified caspase-3, Z-DEVD-aminoluciferin luminescence, 60 min;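 active = mean inhibition above about 50%, limit read from the data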;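 note: plate controls were enzyme with DMSO for no effect and wells without caspase-3 for full effect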
SENP luc ctr: counter-screen for SENP inhibitors: luminescence interference; inhibition, % at 12.5 µM; Pre-incubated SENP8/Z-RLRGG-aminoluciferin, luciferase luminescence interference; shares compounds with SENP7 inh; 6,200 compounds, 39% hits;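 active = mean inhibition above about 50% when retested at one dose, limit read from the data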;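 note: plate controls were DMSO wells with completed reaction for no effect and substrate without enzyme for full effect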
* = called active by the depositor; i = inactive; x = no result given. Hits are enriched below; roughly 2.6% of the tested compounds scored in any of these assays.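 Rule for the calls, unless noted: active = mean inhibition above about 50% in the one-dose retest (limit read from the data); inactive = the rest.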

SMILES	SENP7 inh	SENP6 inh	SENP8 block-1	SENP1 inh	SENP8 block-2	UCH37 inh	SENP8 confirm	SENP6 confirm	SENP7 confirm	Casp3 SENP sel	SENP luc ctr
Cc1ccc(-c2cnc3cc(C)nn3c2)cc1	75*	58*	47	1	-5	-37	51*	61*	83*	72*	25
CCOC(=O)/C(=N\Nc1ncnc2ccccc12)c1ccc(OC)cc1	65*	77*	74*	-13	15	x	24	70*	90*	48	8
CCn1cnc2cc(NCc3ccc(OC)cc3)ccc21	-4	-9	-7	-8	-300	-7	x	x	x	x	x
CS(=O)(=O)ON=C1CCCCC1c1ccc([N+](=O)[O-])cc1[N+](=O)[O-] (stereo not drawn)	x	x	x	x	x	3	x	x	x	x	x
COc1ccc(C(=O)O/N=C(\N)c2ccc(Cl)cc2)cc1	68*	58*	45	4	18	-1	45	42	84*	72*	42
CC(=O)NCCN=Cc1sc2ccccc2c1O	5	-18	-1	-157	-63	3	x	x	x	x	x
CC(=NNC(=O)c1ccccc1O)c1ccc(Br)s1	x	x	x	x	x	15	x	x	x	x	x
Cc1cc(C(=O)O)ccc1N/C=C1\CCCC(C)C1=O (stereo not drawn)	27	79*	77*	-11	-44	2	9	89*	99*	62*	88*
CCOc1ccc(NC(=O)c2ccccn2)cc1	92*	91*	81*	9	6	2	92*	92*	100*	96*	89*
COc1ccc(CN=C2Nc3ccccc3CS2)cc1	85*	92*	80*	2	6	1	86*	86*	97*	81*	88*
Cc1ccc(C(=O)Nc2scc(-c3ccccc3)c2C(=O)O)cc1	70*	94*	93*	-2	-153	0	7	97*	102*	95*	95*
COC(=O)c1ccc(COc2ccc3c(C)c(C)c(=O)oc3c2)o1	30	39	54*	-2	-276	-49	11	10	4	0	2
CC(=NOC(=O)c1c(-c2c(F)cccc2Cl)noc1C)c1nccs1	x	x	x	x	x	1	x	x	x	x	x
Fc1ccccc1-c1nc(-c2ccccc2)no1	99*	98*	95*	0	11	3	36	97*	102*	90*	29
COc1ccccc1C=NNC(=O)c1csc(C)c1C	x	x	x	x	x	5	x	x	x	x	x
Cc1n[nH]c(=S)n(N=Cc2cccc([N+](=O)[O-])c2)c1=O	x	x	x	x	x	6	x	x	x	x	x
COc1ccccc1Nc1nnc(SCC2CCCCO2)s1 (stereo not drawn)	90*	91*	88*	0	12	3	91*	91*	100*	94*	91*
CC(=NNC(=O)c1cc(-c2ccc(Br)s2)[nH]n1)c1ccco1	x	x	x	x	x	5	x	x	x	x	x
CCOC(=O)c1cc(NC(=O)Nc2ccccc2Cl)c(C)nc1C	-7	-5	4	1	0	3	x	x	x	x	x
COc1ccc2oc(C(=O)Nc3nccs3)c(C)c2c1	83*	30	-5	-13	-145	-31	15	34	39	41	20
Fc1ccccc1/C=C/c1ccc2ccccc2n1	100*	11	96*	-1	-89	-6	100*	101*	104*	99*	99*
CCCCN(CC)c1nc(N)c2c(N)nc(OCC)cc2c1C#N	24	67*	66*	-48	-276	-125	-3	13	2	-6	-5
COc1ccc(C2=NN3C(C2)c2ccccc2OC3c2cccs2)cc1 (stereo not drawn)	15	-24	28	-31	-23	0	x	x	x	x	x
c1ccc(Cn2ccc(-c3cnc(-c4ccccc4)s3)n2)cc1	80*	81*	64*	-1	i	-157	9	78*	92*	63*	64*
COc1cc(C=NNc2cc(C)nc(NS(=O)(=O)c3ccccc3)n2)ccc1O	x	x	x	x	x	-29	x	x	x	x	x
SMILES	SENP7 inh	SENP6 inh	SENP8 block-1	SENP1 inh	SENP8 block-2	UCH37 inh	SENP8 confirm	SENP6 confirm	SENP7 confirm	Casp3 SENP sel	SENP luc ctr
CSc1ncccc1C(=O)OCC(=O)c1ccccc1Br	39	-8	36	1	39	3	x	x	x	x	x
CC1(C)CC(=O)C(N=Nc2cc(Cl)c(Cl)c(Cl)c2)=C(O)C1	3	3	2	2	40	4	x	x	x	x	x
CCOC(=O)c1sc(NC(=O)c2ccc(C)s2)cc1C	73*	43	20	2	-323	-62	17	37	71*	47	18
COc1ccc(-c2cc(-c3cc(F)ccc3O)[nH]n2)cc1OC	83*	72*	69*	0	-7	0	86*	84*	95*	36	83*
Cc1ccc(-c2nc3cc(Cl)ccc3o2)cc1	90*	91*	75*	2	0	-6	7	17	35	13	6
Cc1cc(C=Nn2cnnc2)c(C)n1-c1cccc(Cl)c1	x	x	x	x	x	1	x	x	x	x	x
Cc1ccc(N2CC(C(=O)NN=Cc3cccc([N+](=O)[O-])c3)CC2=O)cc1 (stereo not drawn)	x	x	x	x	x	3	x	x	x	x	x
CCN1CCN(CC(=O)NN=Cc2cc(Br)cs2)CC1	x	x	x	x	x	4	x	x	x	x	x
O=C(CNC(=O)c1ccc(S(=O)(=O)N2CCCCC2)cc1)NN=Cc1ccco1	x	x	x	x	x	-1	x	x	x	x	x
CC(C)C1/C(=N/O)CC(c2ccccc2)NC1c1ccccc1 (stereo not drawn)	6	-16	-3	1	8	x	x	x	x	x	x
O=C(CSCc1ccco1)N1CCc2ccccc21	33	57*	34	1	14	1	47	45	79*	68*	58*
c1ccc(-c2noc(-c3ccc4ccccc4c3)n2)nc1	100*	97*	96*	3	-64	-9	94*	99*	101*	97*	60*
c1ccc(-c2nc(-c3nccc4ccccc34)oc2-c2ccccc2)cc1	85*	86*	64*	-56	-406	i	14	21	61*	76*	65*
O=C(NN=Cc1ccncc1)c1cc([N+](=O)[O-])cc([N+](=O)[O-])c1O	x	x	x	x	x	5	x	x	x	x	x
CC(=O)Oc1c(C)cc(Cl)cc1C(=O)Nc1ccc([N+](=O)[O-])cc1Cl	98*	84*	24	0	18	3	9	8	10	24	14
CCCOc1ccc(C(=O)NN=Cc2ccc(-c3ccc(S(=O)(=O)Nc4ncccn4)cc3)o2)cc1	x	x	x	x	x	-76	x	x	x	x	x
Nc1nc(-c2ccc(Oc3ccccc3)cc2)cs1	-3	19	-6	-2	6	3	x	x	x	x	x
